Data as given in PMC3136873 (Archives of biochemistry and biophysics, 2011).

Key:
[1] = target: T1, ALAS/ALAS (single chain dimeric ALAS) (Mus musculus, UniProt P08680); assay: dissociation constant for ALA binding
T1 sequence (P08680 50-587): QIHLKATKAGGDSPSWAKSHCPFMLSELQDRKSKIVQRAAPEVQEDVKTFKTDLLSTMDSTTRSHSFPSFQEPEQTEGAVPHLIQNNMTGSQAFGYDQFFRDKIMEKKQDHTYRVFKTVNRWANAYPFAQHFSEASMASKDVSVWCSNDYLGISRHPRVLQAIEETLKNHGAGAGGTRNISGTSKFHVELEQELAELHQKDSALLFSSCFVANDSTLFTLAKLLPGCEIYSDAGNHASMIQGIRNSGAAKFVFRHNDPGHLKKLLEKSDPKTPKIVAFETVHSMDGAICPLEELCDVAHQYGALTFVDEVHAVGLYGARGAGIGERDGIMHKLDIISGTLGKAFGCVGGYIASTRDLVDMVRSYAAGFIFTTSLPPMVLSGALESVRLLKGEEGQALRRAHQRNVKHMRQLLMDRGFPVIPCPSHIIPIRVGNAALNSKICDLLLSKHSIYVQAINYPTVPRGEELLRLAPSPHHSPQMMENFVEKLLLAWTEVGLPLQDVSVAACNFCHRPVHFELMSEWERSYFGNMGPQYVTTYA

ALAS/AONS = assay: continuous coupled spectrophotometric assay; type: biochemical, Mus musculus; Escherichia coli; settings: read-out: KmSCoA; ALAS site; co-substrate glycine; 30 °C
In short: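 ALAS/AONS chimera was expressed in E. coli DH5α and purified by 20–40% ammonium sulfate fractionation, Ultrogel ACA-44 gel filtration and Q-Sepharose (100–150 mM KCl gradient). Its concentration was taken on a 96 kD subunit basis. ALAS-site activity was read continuously by spectrophotometry at 30 °C, varying one substrate with the other held constant. Km came from Michaelis-Menten nonlinear regression.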

SEC = target: the molecule itself; assay: SEC

In the case of `NCC(=O)CCC(=O)O` [ALA, 5-aminolevulinate], the Kd [1] is reported as 1.46 ± 0.01 µM.

Molecule `CC(C)(COP(=O)(O)OP(=O)(O)OC[C@H]1O[C@@H](n2cnc3c(N)ncnc32)[C@H](O)[C@@H]1OP(=O)(O)O)[C@@H](O)C(=O)NCCC(=O)NCCSC(=O)CCC(=O)O` [SCoA, succinyl-CoA] has a Km (ALAS/AONS) of 1.5 ± 0.2 µM.

B1: ALAS/AONS chimera (single-chain chimera of murine erythroid 5-aminolevulinate synthase and E. coli 8-amino-7-oxononanoate synthase) (enzyme, murine | E. coli)
chain: QIHLKATKAGGDSPSWAKSHCPFMLSELQDRKSKIVQRAAPEVQEDVKTFKTDLLSTMDSTTRSHSFPSFQEPEQTEGAVPHLIQNNMTGSQAFGYDQFFRDKIMEKKQDHTYRVFKTVNRWANAYPFAQHFSEASMASKDVSVWCSNDYLGISRHPRVLQAIEETLKNHGAGAGGTRNISGTSKFHVELEQELAELHQKDSALLFSSCFVANDSTLFTLAKLLPGCEIYSDAGNHASMIQGIRNSGAAKFVFRHNDPGHLKKLLEKSDPKTPKIVAFETVHSMDGAICPLEELCDVAHQYGALTFVDEVHAVGLYGARGAGIGERDGIMHKLDIISGTLGKAFGCVGGYIASTRDLVDMVRSYAAGFIFTTSLPPMVLSGALESVRLLKGEEGQALRRAHQRNVKHMRQLLMDRGFPVIPCPSHIIPIRVGNAALNSKICDLLLSKHSIYVQAINYPTVPRGEELLRLAPSPHHSPQMMENFVEKLLLAWTEVGLPLQDVSVAACNFCHRPVHFELMSEWERSYFGNMGPQYVTTYAELMSWQEKINAALDARRAADALRRRYPVAQGAGRWLVADDRQYLNFSSNDYLGLSHHPQIIRAWQQGAEQFGIGSGGSGHVSGYSVVHQALEEELAEWLGYSRALLFISGFAANQAVIAAMMAKEDRIAADRLSHASLLEAASLSPSQLRRFAHNDVTHLARLLASPCPGQQMVVTEGVFSMDGDSAPLAEIQQVTQQHNGWLMVDDAHGTGVIGEQGRGSCWLQKVKPELLVVTFGKGFGVSGAAVLCSSTVADYLLQFARHLIYSTSMPPAQAQALRASLAVIRSDEGDARREKLAALITRFRAGVQDLPFTLADSCSAIQPLIVGDNSRALQLAEKLRQQGCWVTAIRPPTVPAGTARLRLTLTAAHEMQDIDRLLEVLHGNG
With B1 the “stoichiometry N” value (SEC) was 2.
